# KCNQ1 act: potentiators or activators of KCNQ1 channel, primary screen, cell-based, thallium flux, high-throughput; CHO-K1 KCNQ1, thallium flux FluxOR fluorescence; active compounds read high; B-score at 10 µM; 310,000 compounds, 0.35% hits;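 active = fluorescence ratio B-score, a plate-corrected score, at least three library SD, with initial intensity B-score within 5 SD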
#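 Assay system: CHO-K1 cells stably expressing KCNQ1. Medium: assay buffer for compound exposure, DMSO matched across wells. Timing: 37 °C overnight plating, 90-min dark dye load, 20-min compound pretreatment. Signal: kinetic FluxOR fluorescence, 10 s baseline plus 110 s post-stimulus.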
# Kir21 inh: inhibitors of mouse Kir2.1 inward-rectifier potassium channel. Inward rectifier potassium channel 2 (Mus musculus), P35561. HEK293-Kir2.1, FluxOR thallium flux fluorescence; active compounds read low. B-score at 10 µM. 310,000 compounds, 0.85% hits. AID 1672, 2009;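 active = fluorescence ratio B-score at or below minus 3 SD of library scores, with starting-brightness B-score within 2 SD, cut at about -4.2 in these data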;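 note: channel flux triggered by added potassium and thallium sulfate stimulus; B-score of peak minus minimum fluorescence over baseline after thallium stimulus; more negative B-score means stronger Kir2.1 block with less thallium influx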
# Target sequence (P35561 whole entry, looked up): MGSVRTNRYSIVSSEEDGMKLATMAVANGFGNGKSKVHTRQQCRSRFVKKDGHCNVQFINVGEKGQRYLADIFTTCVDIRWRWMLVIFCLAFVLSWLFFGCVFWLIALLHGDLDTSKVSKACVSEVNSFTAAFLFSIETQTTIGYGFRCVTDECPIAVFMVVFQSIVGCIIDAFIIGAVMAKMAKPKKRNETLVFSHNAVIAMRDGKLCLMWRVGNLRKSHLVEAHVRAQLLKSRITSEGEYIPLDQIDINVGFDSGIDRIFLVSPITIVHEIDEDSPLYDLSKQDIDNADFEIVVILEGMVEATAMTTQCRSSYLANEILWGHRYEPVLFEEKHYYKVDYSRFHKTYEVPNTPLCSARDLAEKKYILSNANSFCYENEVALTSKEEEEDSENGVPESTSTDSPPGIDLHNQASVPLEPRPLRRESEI
# KCNK3 block: human KCNK3 channel inhibitors, primary screen, CHO cells, FluxOR thallium flux, B-score; Potassium channel subfamily K member 3 (Homo sapiens), O14649; FluxOR fluorescence; active compounds read low; B-score at 10 µM; 340,000 compounds, 0.84% hits; AID 602410, 2012;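 active = B-score under library mean minus 4 SD, starting fluorescence ratio at most library mean plus 5 SD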;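 note: more negative B-score means stronger inhibition of thallium flux through KCNK3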
# KCNK9 inh: KCNK9 potassium channel inhibitors, primary screen, HEK293 cells, thallium flux | B-score at 10 µM | Potassium channel subfamily K member 9 (Homo sapiens), Q9NPC2 | 310,000 compounds, 1.2% hits | FluxOR thallium flux fluorescence; active compounds read low;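 active = ratio B-score over 3 SD below the library mean, with starting fluorescence within 5 SD of its mean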;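 note: negative B-score means less thallium flux so channel inhibition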
# hERG protect: hERG rescue from dofetilide block, primary screen, cell-based, CHO-hERG, FluxOR thallium flux, dofetilide IC70; Voltage-gated inwardly rectifying potassium channel KCNH2 (Homo sapiens), Q12809; dofetilide IC70 present; activation (rescue from dofetilide block), less the hit threshold, % at 10 µM; 310,000 compounds, 0.51% hits;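 active = activation above the mean of controls blocked by dofetilide plus 5 SD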;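 note: thallium influx through hERG after potassium depolarization seen as dye fluorescence rise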
# KCNQ1 block: inhibitors of human KCNQ1 channel, primary screen, cell-based, thallium flux, high-throughput | B-score at 10 µM | CHO-K1 KCNQ1, FluxOR thallium flux fluorescence; active compounds read high | 310,000 compounds, 1.3% hits | Potassium voltage-gated channel subfamily KQT member 1 (Homo sapiens), P51787;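 active = compounds whose thallium flux B-score, printed positive for inhibition, exceeds three library SD while starting fluorescence stays within three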;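 note: channel opened by potassium depolarization with thallium stimulus after 20 min compound exposure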
# * marks the source's active call; other numbers are inactive results; i = inactive; x = not tested or not shown. A selection: hits, their analogues and other compounds. The true share with any hit is near 3.8%.
SMILES,KCNQ1 act,Kir21 inh,KCNK3 block,KCNK9 inh,hERG protect,KCNQ1 block
S=c1nc(Cc2ccc(Cl)cc2)[nH]c2ccccc12,43*,-0.27,i,i,4.0,i
Cc1ccc(C(=O)N(C)CC(=O)Nc2ccc(N3CCOCC3)cc2)s1,i,2.71,i,i,-7.9,i
Nc1nsc2ccccc12,i,-5.12*,i,i,-21.1,i
O=S(=O)(NCc1csc(-c2cccnc2)n1)c1ccc(Br)cc1,i,-7.73*,i,i,-10.3,i
COc1ccc(C(=O)n2nc(C)cc2Nc2ccccc2)cc1,i,0.48,i,-7.38*,-4.4,i
N#CCNC1CC(=O)N(c2ccccc2)C1=O (stereo not drawn),i,-0.05,i,i,-0.3,i
CCOC(=O)C1=C(c2ccccc2)NC(=O)NC1c1ccc(OC)c(OC)c1 (stereo not drawn),i,0.1,i,i,5.7*,i
Cc1cccc(-c2nc(S(=O)(=O)c3ccc(F)cc3)c(NCCCN3CCOCC3)o2)c1,i,0.49,i,i,-16.1,i
Nc1nc(-c2ccccn2)nc(N)c1Cc1ccc(Cl)cc1Cl,9*,0.41,i,i,-11.9,i
CS(=O)(=O)c1nc(-c2ccco2)cc(C(F)(F)F)n1,i,-0.5,x,i,-24.9,7*
O=S(=O)(C/C(=C/CO)S(=O)(=O)c1ccccc1)c1ccccc1,i,-2.34,i,i,-13.4,6*
CCOC(=O)CC(=O)CSc1ncnc2c1nnn2-c1ccc(OC)cc1,i,0.69,i,i,7.0*,i
COc1ccc(C(=O)Nn2cnc3scc(-c4cccs4)c3c2=O)c(O)c1,i,-1.16,-10.9*,i,-13.5,i
CC(C)CCN1CCN(Cc2nc(-c3ccc(F)cc3)cs2)CC1CCO (stereo not drawn),i,0.04,i,i,7.1*,i
C/C=C(/CCC1NCCc2c1[nH]c1ccccc21)[Si](C)(C)C (stereo not drawn),x,x,i,x,x,x
CCOC(=O)C1=NN(C(=O)c2ccc(OC)cc2)C(O)(c2ccc(Cl)cc2)C1 (stereo not drawn),56*,1.02,i,i,39.9*,i
Cc1[nH]n(-c2ccc(Cl)cc2)c(=O)c1/C=N/c1nnc(-c2ccccc2)s1,9*,0.13,i,i,87.5*,i
CC(CCc1ccc(O)cc1)NC1C2CC3CC(C2)CC1C3 (stereo not drawn),i,-3.79,i,i,-4.5,i
COc1cc(CN(C)C(C)C(=O)Nc2ccc([N+](=O)[O-])cc2Cl)ccc1OC(F)F (stereo not drawn),i,-0.14,i,i,-12.2,i
Cc1nn(Cc2ccc(F)cc2)c2sc(C(=O)Nc3ccccc3N3CCOCC3)cc12,i,-1.55,i,i,-6.5,i
COC1CCN(C(=O)C2CCC(=O)N(CCc3cccc(F)c3)C2)CC1 (stereo not drawn),i,0.98,i,i,-7.5,i
Cc1cccc(-c2noc(CN(C)C(=O)COc3ccccc3)n2)c1,i,1.43,i,i,-5.3,i
Cc1ccc(/C=C/C2=Cc3c(sc(NC(=O)CSc4n[nH]c(N)n4)c3C#N)C(C)(C)C2)o1,i,-1.17,x,i,-15.0,6*
CCOC(=O)c1nnn(-c2nonc2-n2cccc2)c1CCl,i,1.28,i,i,-10.4,i
Cc1nc(CN(C)C(=O)c2cc(COc3c(F)cccc3F)on2)cs1,i,-0.23,i,i,-20.2,i
SMILES,KCNQ1 act,Kir21 inh,KCNK3 block,KCNK9 inh,hERG protect,KCNQ1 block
Cc1nc2cc(-c3ccc(Cl)cc3)nn2c(NCCN(C)C)c1C,i,-4.58*,i,i,-13.3,i
CCCC1=Nc2cc(C(=O)N3CCN(c4ccccn4)CC3)ccc2Sc2ccc(C)cc21,i,-0.32,i,i,-19.4,7*
COc1ccc(/C=N/NC(=O)COc2ccccc2-c2ccccc2)cc1,i,1.93,i,i,-4.5,i
Cc1cc(Cl)ccc1OCC(=O)Nc1ccccc1C(=O)N1CCOCC1,i,-4.55*,i,i,-12.3,i
Cn1nc(C(F)(F)F)c(/C=N/OC(=O)c2ccccc2)c1SCc1ccccc1Cl,i,0.52,i,-7.89*,-9.1,i
O=C(N/N=C/C1CC2C=CC1C2)c1ccccc1O (stereo not drawn),i,1.64,i,i,-6.3,i
Cc1cccc(NC(=S)NCCC(c2ccccc2)c2ccccc2)c1,i,-0.6,i,i,-17.8,i
Cc1cccc(NC(=O)C(C)OC(=O)c2ccccc2NS(=O)(=O)c2cc(C)c(C)c([N+](=O)[O-])c2)c1 (stereo not drawn),i,-0.79,i,i,-13.0,9*
COC(=O)c1ccc(COc2ccccc2/C=C(\C#N)C(=O)Nc2ccccc2C)cc1,i,-0.35,i,i,-4.5,i
Cc1ccc2cccc(S(=O)(=O)Nc3ccc4c(c3)OCO4)c2n1,i,-5.32*,i,i,-10.4,i
COc1ccccc1OCC(=O)n1cc(C(=O)c2cc(Cl)cc(Cl)c2O)cn1,i,0.31,i,i,-4.8,i
Cc1ccc(-c2nc(NCc3ccco3)c3ccccc3n2)cc1,i,0.27,i,-6.58*,-18.0,i
Cc1ccc(NC(=O)C(C)OC(=O)c2ccc(NC(=O)CC#N)cc2)cc1S(=O)(=O)N1CCOCC1 (stereo not drawn),i,2.44,i,i,-13.3,i
CCOC(=O)[C@H]1[C@H]2COc3ccccc3[C@@H]2N2C(=O)CN(Cc3ccc(C)cc3)C(=O)[C@@]12C,x,x,i,x,x,x
CC(C)Oc1cc(N)c(Cl)cc1Cl,i,0.92,i,i,-2.5,i
CCSC1=N/C(=C\c2ccc(C)s2)C(=O)S1,i,-1.85,i,i,-6.6,i
Cc1ccc(C(NC(=O)C2CCCCC2)c2c(O)ccc3ccccc23)cc1 (stereo not drawn),i,0.76,i,i,-16.4,9*
O=C(CSc1nc(=O)n2ccccc2n1)NCc1ccccc1,8*,0.37,i,i,-16.1,i

# Bioassay records as filed in PubChem.
